Tests used:
Assay type in all cases: functional
[1] = test system: Mycobacterium tuberculosis; assay: Antimycobacterial activity against multidrug-resistant Mycobacterium tuberculosis LAM-1 assessed as bacterial growth index at 0.50 uM measured on day 6 by BACTEC MGIT 960TB method relative to control
In short: (§1)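 MDR LAM-1, resistant to INH, RIF, rifabutin and prothionamide, was precultured in BACTEC MGIT vials to GI 300. It was inoculated with compound dilutions made from 1 mg/mL DMSO stocks in 7H9-OADC. Growth index was recorded daily. Day-6 GI was compared with an untreated culture diluted 100-fold (C/100) to set the critical 99% inhibitory concentration. Controls: INH 0.1 μM; moxifloxacin 1.14 μM.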

[2] = test system: Mycobacterium tuberculosis; assay: Antimycobacterial activity against multidrug-resistant Mycobacterium tuberculosis LAM-1 assessed as bacterial growth index at 0.25 uM measured on day 6 by BACTEC MGIT 960TB method relative to control; in short: as §1
[3] = test system: Mycobacterium tuberculosis; assay: Antimycobacterial activity against multidrug-resistant Mycobacterium tuberculosis LAM-1 assessed as bacterial growth index at 2.5 uM measured on day 6 by BACTEC MGIT 960TB method relative to control; in short: as §1

## CCOC(=O)C1CCc2ncc3c(c2C1)C(=O)C1=C(C3=O)C2CCC1CC2 (stereo unspecified)
[1]
  Growth_index: 638
[2]
  Growth_index: 2382

## CC(C)(C)C1CCc2ncc3c(c2C1)C(=O)C1=C(C3=O)C2CCC1C2 (stereo unspecified)
[1]
  Growth_index: 1982
[3]
  Growth_index: 537

## CCOC(=O)C1CCc2ncc3c(c2C1)C(=O)C1=C(C3=O)C2CCC1C2 (stereo unspecified)
[1]
  Growth_index: 367
[2]
  Growth_index: 1970
